One assay deals with A549. Briefly: Cytotoxicity against human A549 cells by MTT assay. The class given is functional, cell-based. In outline:
(§1)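 Cytotoxicity was read by MTT assay on human tumour lines: A549 lung, HT-29 colon, MCF-7 breast, SK-OV-3 ovary, and HL-60 and U937 leukaemia. Results are given as IC50 (μM), with values below 100 μM counted as active. A positive control was included.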
A general note: Tetrazolium dyes change colour on reduction, which living cells bring about.

The subject of assay [1] is HL-60. The assay can be described thus: Cytotoxicity against human HL60 cells by MTT assay. It is filed as functional, cell-based. In outline:
as §1

The next assay deals with HT-29. Briefly: Cytotoxicity against human HT-29 cells by MTT assay. It is filed as functional, cell-based. In outline:
as §1

The next assay has as its system MCF7. Briefly: Cytotoxicity against human MCF7 cells by MTT assay. The class given is functional, cell-based. The method, boiled down:
as §1

A further assay concerns SK-OV-3. Briefly: Cytotoxicity against human SKOV3 cells by MTT assay. It is filed as functional, cell-based. The method, boiled down:
as §1

For a further assay, the system named is U-937. Briefly: Cytotoxicity against human U937 cells by MTT assay. It is filed as functional, cell-based. The method, boiled down:
as §1

Assay [2] concerns HL-60. Briefly: Cell cycle distribution in human HL60 cells assessed as cell cycle accumulation at sub-G1 phase at 21.5 uM after 6 hrs by flow cytometry. It is filed as functional. The method, boiled down:
(§2)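 HL-60 cells exposed for 6, 12 or 24 h, then washed twice in PBS and fixed in 70% ethanol (30 min, 4°C). After a PBS rinse they were stained in the dark with 50 μg/mL propidium iodide plus 50 μg/mL RNase A (30 min, 37°C). DNA content was read by flow cytometry, and the sub-G1 hypodiploid fraction was taken from the DNA histograms.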
A general note: A flow cytometer gives signals particle by particle.

Assay [3] deals with HL-60. The assay can be described thus: Cell cycle distribution in human HL60 cells assessed as cell cycle accumulation at sub-G1 phase at 21.5 uM after 12 hrs by flow cytometry. The class given is functional. The method, boiled down: as §2
The test system of assay [4] is HL-60. Briefly: Cell cycle distribution in human HL60 cells assessed as cell cycle accumulation at sub-G1 phase at 21.5 uM after 24 hrs by flow cytometry. It is filed as functional. The method, boiled down:
as §2

The test system of assay [5] is HL-60. Briefly: Induction of apoptosis in human HL60 cells assessed as increase in number of apoptotic body with condensed and fragmented nuclei at 21.5 uM after 6 to 24 hrs by H33342 staining method. It is filed as functional, cell-based. The method, boiled down: (§3)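 HL-60 cells at 3×10^5 cells/mL were exposed for 6, 12 and 24 h, washed twice with PBS and stained with 1 mg/mL Hoechst 33342 (30 min, 37°C). Apoptotic bodies, seen as condensed and fragmented nuclei, were scored by fluorescence microscopy at ×400.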

For assay [6], the system named is HL-60. The assay can be described thus: Cell cycle distribution in human HL60 cells assessed as cell cycle accumulation at sub-G1 phase at 21.3 uM after 6 hrs by flow cytometry. The class given is functional. The method, boiled down:
as §2

The subject of assay [7] is HL-60. Briefly: Cell cycle distribution in human HL60 cells assessed as cell cycle accumulation at sub-G1 phase at 21.3 uM after 12 hrs by flow cytometry. The class given is functional. The method, boiled down: as §2
The subject of assay [8] is HL-60. Briefly: Cell cycle distribution in human HL60 cells assessed as cell cycle accumulation at sub-G1 phase at 21.3 uM after 24 hrs by flow cytometry. The class given is functional. The method, boiled down: as §2
Assay [9] has as its system HL-60. The assay can be described thus: Induction of apoptosis in human HL60 cells assessed as increase in number of apoptotic body with condensed and fragmented nuclei at 21.3 uM after 6 to 24 hrs by H33342 staining method. The class given is functional, cell-based. In outline: as §3
Assay [10] has as its system HL-60. Briefly: Cell cycle distribution in human HL60 cells assessed as cell cycle accumulation at sub-G1 phase at 19.9 uM after 6 hrs by flow cytometry. The class given is functional. The method, boiled down: as §2
The test system of assay [11] is HL-60. Briefly: Cell cycle distribution in human HL60 cells assessed as cell cycle accumulation at sub-G1 phase at 19.9 uM after 12 hrs by flow cytometry. It is filed as functional. The method, boiled down: as §2
In assay [12] the test system is HL-60. Briefly: Cell cycle distribution in human HL60 cells assessed as cell cycle accumulation at sub-G1 phase at 19.9 uM after 24 hrs by flow cytometry. The class given is functional. The method, boiled down: as §2
In assay [13] the test system is HL-60. The assay can be described thus: Induction of apoptosis in human HL60 cells assessed as increase in number of apoptotic body with condensed and fragmented nuclei at 19.9 uM after 6 to 24 hrs by H33342 staining method. It is filed as functional, cell-based. The method, boiled down:
as §3

Activity calls are given as the source filed them. No cut-off for these calls is given here.

For orientation: IC50 means the concentration that inhibits the measured activity by half. With `C[C@H](CC[C@@H](C)[C@H]1CC[C@H]2[C@@H]3CC=C4C[C@@H](O)CC[C@]4(C)[C@H]3CC[C@]12C)[C@@H]1C[C@H]1C` [PETROSTEROL], the IC50 is 11.5 µM in the assay with A549; 21.5 µM with HL-60 [1]; 46.5 µM in the assay on HT-29; 16.4 µM in the assay with MCF7; 19.8 µM in the assay with SK-OV-3; 18.7 µM in the assay on U-937. For the same molecule, the Activity with HL-60 [2] is recorded as 12.61%; in the assay on HL-60 [3], 27.4%; in the assay on HL-60 [4] it was 52.58%. Besides, in the assay with HL-60 [5], the result was Active.

For `O=C1c2c(O)ccc(O)c2C(=O)c2c(NCCNCCO)ccc(NCCNCCO)c21` [MITOXANTRONE], the IC50 with A549 was found to be 8 µM; in the assay on HL-60 [1], 6.3 µM; in the assay with HT-29, 8.7 µM; with MCF7 it was 7.1 µM; in the assay on SK-OV-3 it was 9.8 µM; with U-937, 6.2 µM.

Consider `CC(CCC(C)C1CCC2C3CC4OC45CC(O)CCC5(C)C3CCC12C)C1CC1C` (stereo unspecified), for which the IC50 in the assay on A549 was determined as 9.8 µM; in the assay with HL-60 [1], 21.3 µM; with HT-29, 69.9 µM; in the assay on MCF7 it was 19.4 µM; in the assay with SK-OV-3, 22.6 µM; in the assay with U-937, 19.9 µM. The values for the Activity with HL-60 [6], in the assay on HL-60 [7] and in the assay with HL-60 [8] were 11.8%, 24.92% and 51.33%, respectively. The outcome in the assay with HL-60 [9] was Active.

For `C[C@H](CC[C@@H](C)[C@H]1CC[C@H]2[C@@H]3CC(=O)C4=CC(=O)CC[C@]4(C)[C@H]3CC[C@]12C)[C@@H]1C[C@H]1C`, the IC50 with A549 came out at 8.4 µM; in the assay with HL-60 [1] it was 19.9 µM; in the assay on HT-29, 48.2 µM; in the assay on MCF7, 17.8 µM; in the assay with SK-OV-3 it was 16.2 µM; in the assay on U-937 it was 22.1 µM. The Activity with HL-60 [10] stood at 11.19%; in the assay with HL-60 [11], 21.85%; in the assay with HL-60 [12], 48.83%. Further, the result in the assay on HL-60 [13] was Active.

For the origin of these results see ChEMBL document CHEMBL1153479, “C29 sterols with a cyclopropane ring at C-25 and 26 from the Vietnamese marine sponge Ianthella sp. and their anticancer properties” (Bioorg Med Chem Lett, 2009).
